The text below walks through data of ChEMBL document CHEMBL1681752, “Discovery of novel (4-piperidinyl)-piperazines as potent and orally active acetyl-CoA carboxylase 1/2 non-selective inhibitors: F-Boc and triF-Boc groups are acid-stable bioisosteres for the Boc group” (Bioorg Med Chem, 2011).

For data set [1], the system named is HepG2. The data set is described as follows: Inhibition of fatty acid synthesis in human HepG2 cells assessed as [14C]acetate incorporation after 2 hrs by liquid scintillation counter. Type of data set: functional, cell-based. The settings on record: HepG2, 2 h. In outline:
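HepG2 cells are plated at 3 × 10^5/well and grown 48 h in DMEM/10% FBS. They are serum-starved 1 h in DMEM with 1.5% BSA, with or without compound. Radiolabelled acetate is added for 2 h. Cells are washed, then saponified with KOH for 2 h at 70 °C. After hexane washes and acidification to pH <2, fatty acids are extracted into hexane.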

In data set [2] the target is Acetyl-CoA carboxylase (Homo sapiens, UniProt Q13085+O00763). In words: Inhibition of human ACC1/2 assessed as [14C]malonyl-CoA synthesis. Type of data set: protein assay. In outline: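 Enzyme source: human liver cytosol, ammonium sulfate precipitated (30%) and anion-exchange purified in MOPS pH 7.5 buffer. It is preincubated with compound or DMSO for 30 min at 37 °C in Tris acetate pH 7.5 buffer. Substrates are 2.12 mM ATP, 18.2 mM NaHCO3 and [14C]acetyl-CoA. Unreacted acetyl-CoA is converted to acetyl-carnitine and retained on cation-exchange resin, and eluted [14C]malonyl-CoA is counted. IC50 is the mean of at least two experiments.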

Data set [3] is described as follows: Metabolic stability in human liver microsomes assessed as compound recovery after 15 mins by LC-MS/MS. Type of data set: ADME, Microsome. Conditions: read-out: Stability. Put shortly: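 Compound is incubated at 37 °C with 1 mg/mL human liver microsomes in phosphate buffer with an NADPH-generating system (glucose-6-phosphate, NADP, G6P dehydrogenase) plus MgCl2 and KCl. Levels at 0 and 15 min are measured by LC–MS/MS, and percent remaining is taken from their ratio.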
(Microsomes from liver hold many membrane-bound enzymes, among them those of drug oxidation.)

A short description of data set [4]: Chemical stability of the compound in simulated gastric media assessed as compound recovery at pH 1.2 after 3 hrs by HPLC method. It is filed as physicochemical. The settings on record: read-out: Stability. In outline: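 Acid stability: compound is held in aqueous solution at pH 1.2 for 3 h at 37 °C. Parent remaining is quantified by HPLC.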
For data set [5], the target named is Acetyl-CoA carboxylase (Rattus norvegicus, UniProt P11497+Q1HEC0). The data set is described as follows: Inhibition of rat ACC1/2 assessed as malonyl-CoA synthesis. Type of data set: protein assay. In outline:
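Rat liver cytosolic ACC is preincubated with compound or DMSO for 30 min at 37 °C in Tris acetate pH 7.5 buffer. The reaction uses the liver-ACC substrate mix: 2.12 mM ATP, 18.2 mM NaHCO3 and [14C]acetyl-CoA. Residual acetyl-CoA is removed as acetyl-carnitine on cation-exchange resin, and [14C]malonyl-CoA in the eluate is counted. IC50 is the mean of at least two experiments.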

The structures appear in SMILES notation.

Usually IC50 stands for the concentration needed to halve the response being measured. `CCNC(=O)Nc1sc2ccccc2c1C(=O)N1CCN(C2CCN(C(=O)OC3CCCCC3)CC2)CC1`: the IC50 came out at 635 nM in data set [1] and 76 nM in data set [2].
As for `CCCCC(=O)N1CCC(N2CCN(C(=O)c3c(NC(=O)NCC)sc4ccccc34)CC2)CC1`, the IC50 in data set [2] turned out to be 207 nM.
In the case of `CCNC(=O)Nc1sc2cc(OC)ccc2c1C(=O)N1CCN(C2CCN(C(=O)OC(C)(C)C(F)(F)F)CC2)CC1`, in data set [3], the remaining at 0.25 h was 29%. Also, the IC50 in data set [1] was determined as 67 nM; in data set [2] it was 27 nM.
On to `CCNC(=O)Nc1sc2cc(C(F)(F)F)ccc2c1C(=O)N1CCN(C2CCN(C(=O)OC(C)(C)C(F)(F)F)CC2)CC1`, for which, in data set [3], the remaining at 0.25 h was 7%. The IC50 in data set [2] came out at 98 nM.
For the compound `CCNC(=O)Nc1sc2cnccc2c1C(=O)N1CCN(C2CCN(C(=O)OC(C)(C)C(F)(F)F)CC2)CC1`, the remaining at 0.25 h in data set [3] is 67%. Moreover, the IC50 in data set [1] was 152 nM; in data set [2], 41 nM.
`CC(=O)N1CCC(C(=O)N2CCC(N3CCN(C(=O)c4cc(-c5ccc(C)cc5)nc(-c5ccc6[nH]c(C)c(C)c6c5)c4)CC3)CC2)CC1`: the concentration for half-maximal inhibition (IC50) came out at 294 nM in data set [1] and 33 nM in data set [2].
As to `CCNC(=O)Nc1sc2cccnc2c1C(=O)N1CCN(C2CCN(C(=O)OC(C)(C)C(F)(F)F)CC2)CC1`, the remaining at 0.25 h in data set [3] worked out at 13%. Moreover, the IC50 stood at 49 nM in data set [1] and 12 nM in data set [2].
Regarding `CCNC(=O)Nc1sc2ccccc2c1C(=O)N1CCN(C2CCN(C(=O)OC(C)(C)C(F)(F)F)CC2)CC1`, the remaining at 0.25 h in data set [3] came out at 5%. In addition, the remaining at 3 h in data set [4] is 100%. For the same compound, the IC50 in data set [1] came out at 81 nM; in data set [2], 31 nM.
Regarding `CCNC(=O)Nc1sc2cc(C)ccc2c1C(=O)N1CCN(C2CCN(C(=O)OC(C)C)CC2)CC1`, the remaining at 0.25 h in data set [3] worked out at 77%. Besides, the IC50 in data set [1] came to 628 nM; in data set [2] it was 60 nM.
In the case of `CCNC(=O)Nc1sc2ccncc2c1C(=O)N1CCN(C2CCN(C(=O)OC(C)(C)C(F)(F)F)CC2)CC1`, the IC50 in data set [2] was found to be 117 nM.
Turning to `CC(=O)N1CCC(C(=O)N2CCC(N3CCN(C(=O)c4cc(-c5ccc(C)cc5)nc(-c5ccc(C)cc5)c4)CC3)CC2)CC1`, the IC50 in data set [5] is recorded as 70 nM.
For the compound `CCNC(=O)Nc1sc2ccccc2c1C(=O)N1CCN(C2CCN(C(=O)OC)CC2)CC1`, the IC50 in data set [2] came to 175 nM.
In the case of `CCNC(=O)Nc1sc2ccccc2c1C(=O)N1CCN(C2CCN(C(=O)OC(C)(C)CF)CC2)CC1`, the remaining at 0.25 h in data set [3] was 3%. In addition, the remaining at 3 h in data set [4] was 98%. Further, the IC50 in data set [1] amounted to 61 nM; in data set [2] it was 17 nM.
Consider `CCNC(=O)Nc1sc2ccccc2c1C(=O)N1CCN(C2CCN(C(=O)OCC)CC2)CC1`, for which the IC50 is 228 nM in data set [1] and 55 nM in data set [2].
Consider `CCNC(=O)Nc1sc2cc(Cl)ccc2c1C(=O)N1CCN(C2CCN(C(=O)OC(C)(C)C(F)(F)F)CC2)CC1`, for which the remaining at 0.25 h in data set [3] amounted to 51%. Moreover, the IC50 in data set [2] is recorded as 38 nM.
For the compound `CCCC(=O)N1CCC(N2CCN(C(=O)c3c(NC(=O)NCC)sc4ccccc34)CC2)CC1`, the IC50 in data set [2] came out at 242 nM.
On to `CCNC(=O)Nc1sc2ccccc2c1C(=O)N1CCN(C2CCN(C(=O)OC(C)C)CC2)CC1`, for which the remaining at 0.25 h in data set [3] amounted to 3%. Besides, the IC50 came out at 208 nM in data set [1] and 28 nM in data set [2].
Turning to `CCNC(=O)Nc1sc2ccccc2c1C(=O)N1CCN(C2CCN(C(=O)CC)CC2)CC1`, the IC50 in data set [2] is reported as 597 nM.
Turning to `CCNC(=O)Nc1sc2ccccc2c1C(=O)N1CCN(C2CCN(C(=O)OC(C)(C)C)CC2)CC1`, the remaining at 3 h in data set [4] was 23%. Also, the IC50 in data set [1] is 79 nM; in data set [2], 24 nM.
On to `CCNC(=O)Nc1sc2ccc(C)cc2c1C(=O)N1CCN(C2CCN(C(=O)OC(C)C)CC2)CC1`, for which the remaining at 0.25 h in data set [3] was 3%. Besides, the IC50 came out at 254 nM in data set [1] and 32 nM in data set [2].
`CCNC(=O)Nc1sc2ncccc2c1C(=O)N1CCN(C2CCN(C(=O)OC(C)(C)C(F)(F)F)CC2)CC1`: the remaining at 0.25 h in data set [3] stood at 3%. In addition, the results for the IC50 in data set [1] and in data set [2] were 67 nM and 45 nM, respectively.
Regarding `CCNC(=O)Nc1sc2ccccc2c1C(=O)N1CCN(C2CCN(C(=O)CC(C)C)CC2)CC1`, the IC50 in data set [2] worked out at 144 nM.
With `CCNC(=O)Nc1sc2ccccc2c1C(=O)N1CCN(C2CCN(C(=O)C3CCN(C(C)=O)CC3)CC2)CC1.O=C(O)/C=C\C(=O)O`, in data set [2], the IC50 was determined as 74 nM.
On to `CCNC(=O)Nc1sc2ccccc2c1C(=O)N1CCN(C2CCN(C(=O)NC(C)(C)C)CC2)CC1`, for which the IC50 is 775 nM in data set [1] and 119 nM in data set [2].
The like results for `CCNC(=O)Nc1sc2ccccc2c1C(=O)N1CCN(C2CCN(C(=O)C3CCCCC3)CC2)CC1` were, in that order, 146 nM and 81 nM.
Turning to `CCNC(=O)Nc1sc2cc(F)ccc2c1C(=O)N1CCN(C2CCN(C(=O)OC(C)(C)C(F)(F)F)CC2)CC1`, the remaining at 0.25 h in data set [3] was 17%. The IC50 in data set [2] amounted to 62 nM.
In the case of `CCNC(=O)Nc1sc2ccccc2c1C(=O)N1CCN(C2CCN(C(=O)C3CCCC3)CC2)CC1.O=C(O)/C=C\C(=O)O`, the IC50 in data set [1] amounted to 309 nM; in data set [2], 49 nM.
Regarding `CCNC(=O)Nc1sc2ccccc2c1C(=O)N1CCN(C2CCN(C(=O)C(C)C)CC2)CC1`, in data set [2], the IC50 is 131 nM.
With `CCNC(=O)Nc1sc2ccccc2c1C(=O)N1CCN(C2CCN(C(=O)C(C)(C)C)CC2)CC1`, the IC50 amounted to 450 nM in data set [1] and 109 nM in data set [2].
The like results for `CCNC(=O)Nc1sc2ccccc2c1C(=O)N1CCN(C2CCN(C(=O)OC3CCCC3)CC2)CC1` were, in that order, 512 nM and 52 nM.
Regarding `CCNC(=O)Nc1sc2ccccc2c1C(=O)N1CCN(C2CCN(C(C)=O)CC2)CC1`, in data set [2], the IC50 is given as 1864 nM.
For the compound `CCNC(=O)Nc1sc2cc(C)ccc2c1C(=O)N1CCN(C2CCN(C(=O)OC(C)(C)CF)CC2)CC1`, the remaining at 0.25 h in data set [3] was determined as 84%. For the same compound, the figures for the IC50 in data set [1] and in data set [2] were 73 nM and 32 nM, respectively.
